Laboratory results as given in ChEMBL document CHEMBL5154669, “G-Quadruplex DNA as a Target in Pathogenic Bacteria: Efficacy of an Extended Naphthalene Diimide Ligand and Its Mode of Action” (J Med Chem, 2022).
In brackets after ≈: the same amount, converted by molar mass. Activity calls are given as the source filed them. The rule behind the calls is not given here. Where a SMILES comes first, the peptide text is derived from it. Bridges are numbered along the chain shown (N, C = ends). [ ]: non-standard residue; d: D form. The star is where a group is joined. X1 = CC[C@H](C)CCCCC(=O)*; Orn = NCCC[C@H](N)C(=O)O; Dab = NCC[C@H](N)C(=O)O

Key:
Escherichia coli [1] = assay: Bacteriolytic activity against Escherichia coli LMG 8223 incubated for 2 hrs; type: functional, organism-based
How it was run: (§1)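 Cultures grown 20 h were washed three times in HEPES with 5% glucose, adjusted to OD600 0.5 and exposed at 37 °C. OD600 was followed every 15 min for 2 h. Controls for E. coli were polymyxin B (2 μM) and erythromycin (32 μM). Controls for Gram-positive strains were gramicidin S (2 μM) and chloramphenicol (16 μM). Cells were then spotted on cMHB agar, 20 h, 37 °C, in triplicate.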

Bacillus cereus [2] = assay: Bacteriolytic activity against Bacillus cereus ATCC 10987 incubated for 2 hrs; type: functional, organism-based; how it was run: as §1
Enterococcus faecium [3] = assay: Bacteriolytic activity against Enterococcus faecium LMG 16003 incubated for 2 hrs; type: functional, organism-based; how it was run: as §1
Staphylococcus aureus [4] = assay: Bacteriolytic activity against Staphylococcus aureus LMG 8224 incubated for 2 hrs; type: functional, organism-based; how it was run: as §1
Enterobacter cloacae = assay: Antibacterial activity against Enterobacter cloacae LMG 02783 assessed as inhibition of bacterial growth incubated for 20 hrs by CLSI based broth microdilution method; type: functional
How it was run: (§2)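 Broth microdilution in cation-adjusted Mueller-Hinton broth following CLSI guidelines. DMSO stocks were at 10 mM; compounds were twofold serially diluted over 128 to 2 μM. The inoculum was at 5 × 10⁵, prepared from colonies grown 20 h at 37 °C and adjusted to 0.5 McFarland. Plates ran 20 h at 37 °C with OD600 read-out. MIC was the lowest concentration inhibiting visible growth, in triplicate.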

Acinetobacter baumannii = assay: Antibacterial activity against Acinetobacter baumannii LMG 01041 assessed as inhibition of bacterial growth incubated for 20 hrs by CLSI based broth microdilution method; type: functional; how it was run: as §2
Klebsiella aerogenes = assay: Antibacterial activity against Enterobacter aerogenes LMG 02094 assessed as inhibition of bacterial growth incubated for 20 hrs by CLSI based broth microdilution method; type: functional; how it was run: as §2
Escherichia coli [5] = assay: Antibacterial activity against Escherichia coli LMG 8223 assessed as inhibition of bacterial growth incubated for 20 hrs by CLSI based broth microdilution method; type: functional; how it was run: as §2
Klebsiella pneumoniae = assay: Antibacterial activity against Klebsiella pneumoniae LMG 20218 assessed as inhibition of bacterial growth incubated for 20 hrs by CLSI based broth microdilution method; type: functional; how it was run: as §2
Pseudomonas aeruginosa = assay: Antibacterial activity against Pseudomonas aeruginosa LMG 6395 assessed as inhibition of bacterial growth incubated for 20 hrs by CLSI based broth microdilution method; type: functional; how it was run: as §2
Salmonella enterica = assay: Antibacterial activity against Salmonella enterica LMG 07233 assessed as inhibition of bacterial growth incubated for 20 hrs by CLSI based broth microdilution method; type: functional; how it was run: as §2
Bacillus cereus [6] = assay: Antibacterial activity against Bacillus cereus ATCC 10987 assessed as inhibition of bacterial growth incubated for 20 hrs by CLSI based broth microdilution method; type: functional; how it was run: as §2
Bacillus cereus [7] = assay: Antibacterial activity against Bacillus cereus ATCC 14579 assessed as inhibition of bacterial growth incubated for 20 hrs by CLSI based broth microdilution method; type: functional; how it was run: as §2
Enterococcus faecalis [8] = assay: Antibacterial activity against Enterococcus faecalis LMG 08222 assessed as inhibition of bacterial growth incubated for 20 hrs by CLSI based broth microdilution method; type: functional; how it was run: as §2
Enterococcus faecalis [9] = assay: Antibacterial activity against Enterococcus faecalis LMG 16216 assessed as inhibition of bacterial growth incubated for 20 hrs by CLSI based broth microdilution method; type: functional; how it was run: as §2
Enterococcus faecalis [10] = assay: Antibacterial activity against Enterococcus faecalis V583 assessed as inhibition of bacterial growth incubated for 20 hrs by CLSI based broth microdilution method; type: functional; how it was run: as §2
Enterococcus faecium [11] = assay: Antibacterial activity against Enterococcus faecium LMG 16003 assessed as inhibition of bacterial growth incubated for 20 hrs by CLSI based broth microdilution method; type: functional; how it was run: as §2
Staphylococcus aureus [12] = assay: Antibacterial activity against Staphylococcus aureus LMG 8224 assessed as inhibition of bacterial growth incubated for 20 hrs by CLSI based broth microdilution method; type: functional; how it was run: as §2
Staphylococcus aureus [13] = assay: Antibacterial activity against Staphylococcus aureus LMG 10147 assessed as inhibition of bacterial growth incubated for 20 hrs by CLSI based broth microdilution method; type: functional; how it was run: as §2
Staphylococcus aureus [14] = assay: Antibacterial activity against Staphylococcus aureus LMG 15975 assessed as inhibition of bacterial growth incubated for 20 hrs by CLSI based broth microdilution method; type: functional; how it was run: as §2
[15] = tested on: Staphylococcus epidermidis; assay: Antibacterial activity against Staphylococcus epidermidis Tu3298 assessed as inhibition of bacterial growth incubated for 20 hrs by CLSI based broth microdilution method; type: functional; how it was run: as §2
DNA [16] = assay: Stabilization of Staphylococcus aureus in G Quadruplex DNA GGGGCTAATTGGGGCTGGTGG assessed as change in melting temperature at 10 uM incubated for 16 hrs by […]; type: nucleic-acid assay
How it was run: (§3)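 Readout was CD melting, not FRET: 2.5 μM oligonucleotide in 10 mM lithium cacodylate pH 7.4 with KCl set per sequence (initial Tm 60-70 °C). Annealed 95 °C 5 min, cooled to room temperature over 4 h, then ligand 10 μM (4 equiv) equilibrated 16 h at 20 °C. Ellipticity at 260 nm tracked every 0.1 °C, 20-95 °C at 5 °C/min; Tm by van't Hoff two-state fit.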

DNA [17] = assay: Stabilization of Staphylococcus aureus in G-quadruplex DNA GGA AGG AGG GGT GAC AGG G assessed as change in melting temperature at 10 uM incubated for 16 hrs by […]; type: nucleic-acid assay; how it was run: as §3
DNA [18] = assay: Stabilization of Staphylococcus aureus in G-quadruplex DNA GGGTTTGGGGCGGCGGTTGG assessed as change in melting temperature at 10 uM incubated for 16 hrs by FRET method; type: nucleic-acid assay
DNA [19] = assay: Stabilization of Escherichia coli in G-quadruplex DNA GGT GGG GAG GGG TAA GGG G assessed as change in melting temperature at 10 uM incubated for 16 hrs by FRET method; type: nucleic-acid assay; details: in the assay text read “by CD melting method” for “by FRET method”; how it was run: as §3
DNA [20] = assay: Stabilization of Escherichia coli in G-quadruplex DNA GGG GGA GGA GGA CGG GGG assessed as change in melting temperature at 10 uM incubated for 16 hrs by FRET method; type: nucleic-acid assay; details: in the assay text read “by CD melting method” for “by FRET method”; how it was run: as §3
DNA [21] = assay: Stabilization of Staphylococcus aureus in G Quadruplex DNA GGGGCTAATTGGGGCTGGTGG assessed as melting at 10 uM incubated for 16 hrs temperature by […]; type: nucleic-acid assay; how it was run: as §3
DNA [22] = assay: Stabilization of Staphylococcus aureus in G-quadruplex DNA GGA AGG AGG GGT GAC AGG G assessed as melting temperature at 10 uM incubated for 16 hrs […]; type: nucleic-acid assay; how it was run: as §3
DNA [23] = assay: Stabilization of Staphylococcus aureus in G-quadruplex DNA GGGTTTGGGGCGGCGGTTGG assessed as melting temperature at 10 uM incubated for 16 hrs by […]; type: nucleic-acid assay; how it was run: as §3
DNA [24] = assay: Stabilization of Escherichia coli in G-quadruplex DNA GGT GGG GAG GGG TAA GGG G assessed as melting temperature at 10 uM incubated for 16 hrs by […]; type: nucleic-acid assay; how it was run: as §3
DNA [25] = assay: Stabilization of Escherichia coli in G-quadruplex DNA GGG GGA GGA GGA CGG GGG assessed as melting temperature at 10 uM incubated for 16 hrs by […]; type: nucleic-acid assay; how it was run: as §3
DNA [26] = assay: Stabilization of Escherichia coli in G-quadruplex DNA GGG GCG GGG TGG GTT GG assessed as melting temperature at 10 uM incubated for 16 hrs by FRET method; type: nucleic-acid assay
Enterococcus faecium [27] = assay: Antibacterial activity against Enterococcus faecium LMG 11423 assessed as inhibition of bacterial growth incubated for 20 hrs by CLSI based broth microdilution method; details: LMG 11423, 20 h
DNA [28] = assay: Stabilization of Escherichia coli in G-quadruplex DNA GGG GCG GGG TGG GTT GG assessed as change in melting temperature at 10 uM incubated for 16 hrs by CD melting method

## CC[C@H](C)CCCCC(=O)N[C@@H](CCN)C(=O)N[C@H](C(=O)N[C@@H](CCN)C(=O)N[C@H]1CCNC(=O)[C@H]([C@@H](C)O)NC(=O)[C@H](CCN)NC(=O)[C@H](CCN)NC(=O)[C@H](CC(C)C)NC(=O)[C@@H](Cc2ccccc2)NC(=O)[C@H](CCN)NC1=O)[C@@H](C)O (X1-[Dab]T[Dab][Dab][Dab][dF]L[Dab][Dab]T; lactam 4-C)
Escherichia coli [1]
  Activity: Active
Bacillus cereus [2]
  Activity: Active
Enterococcus faecium [3]
  Activity: Active
Staphylococcus aureus [4]
  Activity: Active

## CCCNc1cc2c3c(ccc4c3c1C(=O)N(CCCN(C)C)C4=O)C(=O)N(CCCN(C)C)C2=O
Enterobacter cloacae
  MIC: > 128 µM
Acinetobacter baumannii
  MIC: 64 µM (≈ 31.6 µg/mL)
Klebsiella aerogenes
  MIC: 64 µM (≈ 31.6 µg/mL)
Escherichia coli [5]
  MIC: > 128 µM
Klebsiella pneumoniae
  MIC: > 128 µM
Pseudomonas aeruginosa
  MIC: > 128 µM
Salmonella enterica
  MIC: > 128 µM
Bacillus cereus [6]
  MIC: 64 µM (≈ 31.6 µg/mL)
Bacillus cereus [7]
  MIC: 64 µM (≈ 31.6 µg/mL)
Enterococcus faecalis [8]
  MIC: 64 µM (≈ 31.6 µg/mL)
Enterococcus faecalis [9]
  MIC: 32 µM (≈ 15.8 µg/mL)
Enterococcus faecalis [10]
  MIC: 32 µM (≈ 15.8 µg/mL)
Enterococcus faecium [11]
  MIC: 16 µM (≈ 7.9 µg/mL)
Staphylococcus aureus [12]
  MIC: 128 µM (≈ 63.2 µg/mL)
Staphylococcus aureus [13]
  MIC: 128 µM (≈ 63.2 µg/mL)
Staphylococcus aureus [14]
  MIC: 128 µM (≈ 63.2 µg/mL)
[15]
  MIC: 128 µM (≈ 63.2 µg/mL)
DNA [16]
  ΔTm: 16.6 °C
DNA [17]
  ΔTm: 12 °C
DNA [18]
  ΔTm: 14.9 °C
DNA [19]
  ΔTm: 12.2 °C
DNA [20]
  ΔTm: 22.8 °C
DNA [21]
  Tm: 77.6 °C
DNA [22]
  Tm: 76.2 °C
DNA [23]
  Tm: 74.3 °C
DNA [24]
  Tm: 72.2 °C
DNA [25]
  Tm: 92.8 °C
DNA [26]
  Tm: 78 °C
Enterococcus faecium [27]
  MIC: 16 µM (≈ 7.9 µg/mL)
DNA [28]
  ΔTm: 14.3 °C

## CC(C)C[C@@H]1NC(=O)[C@H](CCCN)NC(=O)[C@H](C(C)C)NC(=O)[C@@H]2CCCN2C(=O)[C@@H](Cc2ccccc2)NC(=O)[C@H](CC(C)C)NC(=O)[C@H](CCCN)NC(=O)[C@H](C(C)C)NC(=O)[C@@H]2CCCN2C(=O)[C@@H](Cc2ccccc2)NC1=O (cyclo(V[Orn]L[dF]PV[Orn]L[dF]P))
Escherichia coli [1]
  Activity: Active
Bacillus cereus [2]
  Activity: Active
Enterococcus faecium [3]
  Activity: Active
Staphylococcus aureus [4]
  Activity: Active
